# Measurements reported in ChEMBL document CHEMBL4312029, “Structure-activity relationship studies and in vitro and in vivo anticancer activity of novel 3-aroyl-1,4-diarylpyrroles against solid tumors and hematological malignancies” (Eur J Med Chem, 2020).
# Key:
# Tubulin = assay: Inhibition of tubulin polymerization (unknown origin) incubated for 15 mins followed by GTP addition and measured for 20 mins by spectrophotometry; type: protein-complex assay, Homo sapiens
# How it was run: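 Tubulin assembly assay with tubulin at 10 µM. IC50 for inhibition of polymerization; run in duplicate or triplicate.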
# MCF7 = assay: Cytotoxicity against human MCF7 cells assessed as reduction in cell growth incubated for 96 hrs by MTT assay; type: functional, cell-based; conditions: MCF7, 96 h
# How it was run: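 Growth inhibition of human breast carcinoma cells, reported as IC50; run in duplicate or triplicate.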
# Tubulin (Homo sapiens) = Tubulin (Homo sapiens) (UniProt P68371+Q9H4B7+P0DPH7+P68366+Q13509+Q71U36+P04350+Q3ZCM7+P07437+P68363+Q9BQE3+Q6PEY2+Q13885+Q9BVA1+Q9BUF5); assay: Inhibition of [3H]colchicine binding to tubulin (unknown origin) at 5 uM incubated for 10 mins by DEAE-cellulose filter method relative to control; type: protein-complex assay
Compound,IC50 (Tubulin),IC50 (MCF7),inhibition (Tubulin (Homo sapiens))
COc1cc(C(=O)c2cn(-c3ccccc3Cl)cc2-c2ccccc2)cc(OC)c1OC,> 20000 nM,1800 nM,–
COc1cc(C(=O)c2cn(-c3ccccc3)cc2-c2cccc(Br)c2)cc(OC)c1OC,> 20000 nM,950 nM,–
COc1cc(C(=O)c2cn(-c3ccc(N)cc3)cc2-c2ccccc2)cc(OC)c1OC,1600 nM,35 nM,67%
COc1cc(C(=O)c2cn(-c3ccc(N)cc3)cc2-c2ccccc2Cl)cc(OC)c1OC,710 nM,83 nM,65%
COc1cc(C(=O)c2cn(-c3ccccc3)cc2-c2ccccc2[N+](=O)[O-])cc(OC)c1OC,730 nM,49 nM,61%
COc1cc(C(=O)c2cn(-c3ccccc3)cc2-c2cccc(Cl)c2)cc(OC)c1OC,2300 nM,540 nM,7.5%
COc1cc(C(=O)c2cn(-c3cccc(C)c3)cc2-c2cccc(N)c2)cc(OC)c1OC,910 nM,130 nM,64%
COc1cc(C(=O)c2cn(-c3ccccc3)cc2/C=C/c2ccccc2)cc(OC)c1OC,> 20000 nM,2200 nM,–
COc1cc(C(=O)c2cn(-c3ccc([N+](=O)[O-])cc3)cc2-c2ccccc2)cc(OC)c1OC,3300 nM,4000 nM,18%
COc1cc(C(=O)c2cn(-c3ccc(N)cc3)cc2-c2ccccc2[N+](=O)[O-])cc(OC)c1OC,520 nM,53 nM,69%
COc1cc(C(=O)c2cn(-c3cccc(N)c3)cc2-c2cccc(N)c2)cc(OC)c1OC,880 nM,60 nM,70%
COc1cc(C(=O)c2cn(-c3cccc(N)c3)cc2-c2ccccc2Cl)cc(OC)c1OC,630 nM,40 nM,79%
COc1cc(C(=O)c2cn(-c3cccc(C)c3)cc2-c2ccccc2F)cc(OC)c1OC,790 nM,190 nM,57%
COc1cc(C(=O)c2cn(-c3ccccc3)cc2-c2ccc(Br)cc2)cc(OC)c1OC,770 nM,340 nM,14%
COc1cc(C(=O)c2cn(-c3cccc(C)c3)cc2-c2ccc(N)cc2)cc(OC)c1OC,330 nM,18 nM,88%
COc1cc(C(=O)c2cn(-c3cccc(C)c3)cc2-c2ccccc2[N+](=O)[O-])cc(OC)c1OC,1200 nM,220 nM,41%
COc1cc(C(=O)c2cn(-c3cccc(C)c3)cc2-c2ccccc2Cl)cc(OC)c1OC,710 nM,420 nM,39%
COc1cc(C(=O)c2cn(-c3ccc(F)cc3)cc2-c2cccc(N)c2)cc(OC)c1OC,410 nM,53 nM,68%
COc1cc(C(=O)c2cn(-c3ccc(Br)cc3)cc2-c2ccccc2)cc(OC)c1OC,660 nM,20 nM,78%
COc1cc(C(=O)c2cn(-c3ccc(F)cc3)cc2-c2cccc([N+](=O)[O-])c2)cc(OC)c1OC,> 20000 nM,440 nM,11%
COc1cc(C(=O)c2cn(-c3ccccc3)cc2-c2cc(F)ccc2F)cc(OC)c1OC,1300 nM,230 nM,24%
COc1cc(C(=O)c2cn(-c3ccccc3N)cc2-c2ccccc2)cc(OC)c1OC,> 20000 nM,3800 nM,–
COc1ccc(-n2cc(C(=O)c3cc(OC)c(OC)c(OC)c3)c(-c3ccccc3)c2)cc1,960 nM,120 nM,27%
COc1cc(C(=O)c2cn(-c3cccc(N)c3)cc2-c2cccc([N+](=O)[O-])c2)cc(OC)c1OC,1700 nM,510 nM,32%
COc1cc(C(=O)c2cn(-c3ccccc3)cc2-c2ccc(Cl)cc2)cc(OC)c1OC,1200 nM,290 nM,23%
COc1cc(C(=O)c2cn(-c3cc(OC)c(OC)c(OC)c3)cc2-c2ccccc2)cc(OC)c1OC,> 20000 nM,> 5000 nM,6.5%
COc1cc(C(=O)c2cn(-c3cccc(N)c3)cc2-c2ccc([N+](=O)[O-])cc2)cc(OC)c1OC,780 nM,110 nM,41%
COc1cc(C(=O)c2cn(-c3ccc(F)cc3)cc2-c2ccc([N+](=O)[O-])cc2)cc(OC)c1OC,> 20000 nM,240 nM,0%
COc1ccccc1-n1cc(C(=O)c2cc(OC)c(OC)c(OC)c2)c(-c2ccccc2)c1,1300 nM,150 nM,22%
COc1cc(C(=O)c2cn(-c3ccccc3)cc2-c2c(F)cc(F)cc2F)cc(OC)c1OC,510 nM,180 nM,27%
